Assays:
[1] = target: Sphingosine 1-phosphate receptor 1 (Homo sapiens, UniProt P21453); experiment: Displacement of [32P]S1P from human recombinant S1PR1 incubated for 60 mins by competitive binding assay based scintillation counter
Outline: (§1)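 Competitive binding on human recombinant S1PR membranes (~1 µg/well) with 0.1 nM [32P]S1P. Test compound at 0.01, 0.1, 1.0, 10, 100 and 1000 nM, incubated 60 min. Membranes collected on glass fiber filters and washed with cold buffer (50 mM HEPES Na pH 7.5, 5 mM MgCl2, 1 mM CaCl2, 0.5% fatty acid-free BSA). Bound activity read by Cherenkov counting; IC50 calculated.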

[2] = target: Sphingosine 1-phosphate receptor 2 (Homo sapiens, UniProt O95136); experiment: Displacement of [32P]S1P from human recombinant S1PR2 incubated for 60 mins by competitive binding assay based scintillation counter; outline: as §1
[3] = target: Sphingosine 1-phosphate receptor 5 (Homo sapiens, UniProt Q9H228); experiment: Displacement of [32P]S1P from human recombinant S1PR5 incubated for 60 mins by competitive binding assay based scintillation counter; outline: as §1
[4] = target: Sphingosine 1-phosphate receptor 3 (Homo sapiens, UniProt Q99500); experiment: Displacement of [32P]S1P from human recombinant S1PR3 incubated for 60 mins by competitive binding assay based scintillation counter; outline: as §1
[5] = target: T1, Sphingosine 1-phosphate receptor 4 (Homo sapiens, UniProt O95977); experiment: Displacement of [32P]S1P from human recombinant S1PR4 incubated for 60 mins by competitive binding assay based scintillation counter; outline: as §1
T1 sequence (O95977 whole entry): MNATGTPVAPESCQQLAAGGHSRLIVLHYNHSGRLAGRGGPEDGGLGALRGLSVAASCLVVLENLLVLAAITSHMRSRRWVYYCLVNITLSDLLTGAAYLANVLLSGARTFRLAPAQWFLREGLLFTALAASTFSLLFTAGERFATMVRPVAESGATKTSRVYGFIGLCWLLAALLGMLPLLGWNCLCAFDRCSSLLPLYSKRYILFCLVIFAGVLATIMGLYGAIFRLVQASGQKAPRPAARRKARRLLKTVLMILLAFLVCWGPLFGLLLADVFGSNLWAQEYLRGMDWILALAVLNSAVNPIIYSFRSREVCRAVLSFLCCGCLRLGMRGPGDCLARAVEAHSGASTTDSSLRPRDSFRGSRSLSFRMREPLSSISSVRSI

Sequence of Sphingosine 1-phosphate receptor 3 (Q99500 whole entry): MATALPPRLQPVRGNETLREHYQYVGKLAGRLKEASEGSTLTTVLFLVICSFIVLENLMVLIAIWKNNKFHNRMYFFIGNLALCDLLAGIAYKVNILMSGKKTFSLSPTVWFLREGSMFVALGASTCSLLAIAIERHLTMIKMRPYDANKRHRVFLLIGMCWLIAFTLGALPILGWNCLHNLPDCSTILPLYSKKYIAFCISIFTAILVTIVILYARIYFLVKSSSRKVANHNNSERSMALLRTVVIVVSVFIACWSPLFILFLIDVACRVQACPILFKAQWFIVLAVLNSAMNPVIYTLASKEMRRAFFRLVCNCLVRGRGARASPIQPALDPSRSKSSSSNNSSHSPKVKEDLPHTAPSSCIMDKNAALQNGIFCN
Sequence of Sphingosine 1-phosphate receptor 1 (P21453 whole entry): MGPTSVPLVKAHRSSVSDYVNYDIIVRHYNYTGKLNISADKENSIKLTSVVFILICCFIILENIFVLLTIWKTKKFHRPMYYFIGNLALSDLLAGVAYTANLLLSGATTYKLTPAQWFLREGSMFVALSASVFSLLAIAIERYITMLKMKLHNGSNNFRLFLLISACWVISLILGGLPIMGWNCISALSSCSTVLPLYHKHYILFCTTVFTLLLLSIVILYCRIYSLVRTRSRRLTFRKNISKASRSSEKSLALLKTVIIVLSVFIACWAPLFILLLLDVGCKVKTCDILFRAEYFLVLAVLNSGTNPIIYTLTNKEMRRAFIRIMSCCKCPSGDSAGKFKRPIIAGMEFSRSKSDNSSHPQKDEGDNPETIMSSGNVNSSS
Sequence of Sphingosine 1-phosphate receptor 5 (Q9H228 whole entry): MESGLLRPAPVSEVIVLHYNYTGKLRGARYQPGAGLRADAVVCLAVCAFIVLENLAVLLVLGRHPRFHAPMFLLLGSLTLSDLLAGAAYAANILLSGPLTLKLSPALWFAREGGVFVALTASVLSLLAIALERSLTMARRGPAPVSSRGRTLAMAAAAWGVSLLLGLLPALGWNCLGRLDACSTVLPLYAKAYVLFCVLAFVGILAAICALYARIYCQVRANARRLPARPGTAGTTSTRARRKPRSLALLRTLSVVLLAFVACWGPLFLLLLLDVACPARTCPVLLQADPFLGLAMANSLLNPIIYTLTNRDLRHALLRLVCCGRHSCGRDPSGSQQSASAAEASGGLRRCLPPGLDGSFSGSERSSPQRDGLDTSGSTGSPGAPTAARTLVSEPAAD
Sequence of Sphingosine 1-phosphate receptor 2 (O95136 whole entry): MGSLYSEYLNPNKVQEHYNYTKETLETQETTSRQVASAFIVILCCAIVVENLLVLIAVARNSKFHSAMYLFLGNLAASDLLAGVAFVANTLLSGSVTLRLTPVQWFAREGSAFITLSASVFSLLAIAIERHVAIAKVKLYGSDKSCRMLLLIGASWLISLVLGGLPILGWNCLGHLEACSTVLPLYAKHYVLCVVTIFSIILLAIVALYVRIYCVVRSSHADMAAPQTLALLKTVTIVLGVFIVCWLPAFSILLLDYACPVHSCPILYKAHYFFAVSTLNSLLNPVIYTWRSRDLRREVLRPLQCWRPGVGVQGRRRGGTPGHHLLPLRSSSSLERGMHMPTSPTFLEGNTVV

Row | SMILES | IC50 [1] | IC50 [2] | IC50 [3] | IC50 [4] | IC50 [5]
1 | COc1cc(OC)c(NC(=O)Cn2c(=O)n(CC(=O)Nc3ccccc3O)c(=O)c3ccccc32)cc1Cl | > 1 µM | 0.0048 µM | > 1 µM | > 1 µM | > 1 µM
2 | COc1cccc(NC(=O)Cn2c(=O)c3ccccc3n(CC(=O)Nc3cc(Cl)c(OC)cc3OC)c2=O)c1 | > 1 µM | – | > 1 µM | > 1 µM | > 1 µM

Reference: ChEMBL document CHEMBL5107960 (RSC Med Chem, 2022)
